From ChEMBL document CHEMBL4400516, “A novel cereblon modulator for targeted protein degradation” (Eur J Med Chem, 2019)
Each block holds one compound with its values, some of them ahead of it. Calls of active or inactive are those of the source. The calls are words filed in the database; no cut-off is given here.

Key:
NCI-H929 = test: Antiproliferative activity against human NCI-H929 cells after 72 hrs by WST-1 assay; assay type: functional; details: NCI-H929, 72 h
Outline: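 NCI-H929 myeloma cells (RPMI-1640, 10% FBS, 0.05 mM 2-mercaptoethanol) seeded at 30% confluency and dosed the next day. After 72 h, WST-1 reagent added and absorbance at 450 nm read. IC50 from nonlinear log(inhibitor) versus response fit.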

[1] = target: T1, Protein cereblon/Bromodomain-containing protein 4 (Homo sapiens, UniProt O60885+Q96SW2); test: Induction of CRBN-mediated BRD4 degradation in human 22RV1 cells in presence of TD-106 by immunoblotting analysis; assay type: cell-based
[2] = target: Protein cereblon/Bromodomain-containing protein 3 (Homo sapiens) (UniProt Q15059+Q96SW2); test: Induction of CRBN-mediated BRD3 degradation in human 22RV1 cells up to 1000 nM measured after 24 hrs by immunoblotting analysis; assay type: cell-based
Outline: (§1)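 22Rv1 prostate cancer cells (RPMI-1640, 10% FBS) given a 24 h dose titration. Lysates in HEPES/Triton X-100 buffer with protease inhibitor, then SDS-PAGE, nitrocellulose transfer and immunoblot.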

[3] = target: T1, Protein cereblon/Bromodomain-containing protein 4; test: Induction of CRBN-mediated BRD4 degradation in human 22RV1 cells measured after 24 hrs by immunoblotting analysis; assay type: cell-based
[4] = target: T1, Protein cereblon/Bromodomain-containing protein 4; test: Induction of CRBN-mediated BRD4 degradation in human 22RV1 cells in presence of JQ1 by immunoblotting analysis; assay type: cell-based
CWR22R = test: Antiproliferative activity against human 22Rv1 cells after 72 hrs by CelTiter-Glo reagent-based luminescence assay; assay type: functional; details: 22Rv1, 72 h
Outline: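 22Rv1 cells, 15,000 per well, exposed to compound at indicated concentrations for 72 hr. Viability read by CellTiter-Glo luminescence; relative growth versus DMSO-treated control. IC50 from nonlinear log(inhibitor) versus response fit.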

[5] = target: T1, Protein cereblon/Bromodomain-containing protein 4; test: Induction of CRBN-mediated BRD4 degradation in human 22RV1 cells in presence of neddylation inhibitor MLN4924 by immunoblotting analysis; assay type: cell-based
[6] = target: Protein cereblon/Zinc finger protein Aiolos (Homo sapiens) (UniProt Q96SW2+Q9UKT9); test: Induction of CRBN ubiquitin ligase-mediated IKZF3 degradation in human U266 cells up to 10 uM measured after 12 hrs by immunoblotting analysis
[7] = target: T1, Protein cereblon/Bromodomain-containing protein 4; test: Induction of CRBN-mediated BRD4 degradation in human 22RV1 cells in presence of proteasome inhibitor bortezomib by immunoblotting analysis; assay type: cell-based
[8] = target: T1, Protein cereblon/Bromodomain-containing protein 4; test: Induction of Xpress-tagged CRBN (unknown origin)/FALG-tagged BRD4 (unknown origin) protein-protein interaction by immunoblotting analysis; assay type: protein assay
Outline: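 Cells co-transfected with Xpress-CRBN and FLAG-BRD4 using X-tremeGENE HP. Lysates incubated with anti-FLAG magnetic beads, 4 °C for 3 h. Beads washed in lysis buffer and 500 mM NaCl wash buffer, eluted in SDS sample buffer, and immunoblotted.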

[9] = target: Bromodomain-containing protein 4 (Homo sapiens) (UniProt O60885); test: Induction of BRD4 degradation in CRBN knockdown human 22RV1 cells by immunoblotting analysis
Outline: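 22Rv1 cells transfected with CRBN siRNA or negative-control siRNA using RNAiMAX. After 48 h, degrader added for 12 h. Lysates in HEPES/Triton X-100 buffer with protease inhibitor, then SDS-PAGE and immunoblot.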

[10] = target: Protein cereblon/Bromodomain-containing protein 2 (Homo sapiens) (UniProt P25440+Q96SW2); test: Induction of CRBN-mediated BRD2 degradation in human 22RV1 cells up to 1000 nM measured after 24 hrs by immunoblotting analysis; assay type: cell-based; outline: as §1
TMD8 = test: Antitumor activity against human TMD8 cells xenografted in CB-17/IcrCri SCID mouse assessed as tumor growth inhibition at 50 mg/kg, ip qd for 14 days measured during compound dosing; assay type: functional, organism-based
Outline: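 Female CB-17/IcrCri-scid mice carried subcutaneous TMD8 tumours in the right flank. Dosing began at about 150 mm3 mean tumour volume: 50 mg/kg i.p. once daily for 14 days in 20% PEG 400 / 3% Tween 80 in PBS, with DMSO as control. Calipers twice weekly; volume = length x width² x 0.5. Mean ± SE, n = 6.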

[11] = Toxicity in CB-17/IcrCri SCID mouse xenografted with human TMD8 cells assessed as adverse effect at 50 mg/kg, ip qd for 14 days; assay type: organism-based; details: in vivo, 336 h
Outline: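 TMD8 subcutaneous xenografts in female CB-17/IcrCri-scid mice dosed i.p. at 50 mg/kg daily for 14 days in 20% PEG 400 / 3% Tween 80 in PBS, starting at about 150 mm3 tumours. Animals observed daily for signs of morbidity or mortality.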

[12] = Toxicity in CB-17/IcrCri SCID mouse xenografted with human TMD8 cells assessed as change in body weight at 50 mg/kg, ip qd for 14 days measured twice weekly during compound dosing; assay type: organism-based; details: in vivo, 336 h

T1 sequence (Q96SW2 whole entry, looked up, other chains not shown): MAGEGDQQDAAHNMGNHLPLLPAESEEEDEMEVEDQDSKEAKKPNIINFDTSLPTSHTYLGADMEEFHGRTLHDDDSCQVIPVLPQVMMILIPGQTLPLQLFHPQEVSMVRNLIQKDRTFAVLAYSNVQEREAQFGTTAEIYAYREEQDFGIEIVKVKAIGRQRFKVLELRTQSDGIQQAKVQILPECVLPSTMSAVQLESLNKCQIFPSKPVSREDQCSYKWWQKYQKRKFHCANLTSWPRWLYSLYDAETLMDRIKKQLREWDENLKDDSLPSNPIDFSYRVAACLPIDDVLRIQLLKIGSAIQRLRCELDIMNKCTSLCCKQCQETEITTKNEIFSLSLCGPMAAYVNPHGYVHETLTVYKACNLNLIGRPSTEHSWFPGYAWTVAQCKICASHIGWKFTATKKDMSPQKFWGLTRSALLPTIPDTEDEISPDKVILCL
Protein cereblon/Bromodomain-containing protein 3 (Homo sapiens), sequence (Q15059 2-726 limits assumed): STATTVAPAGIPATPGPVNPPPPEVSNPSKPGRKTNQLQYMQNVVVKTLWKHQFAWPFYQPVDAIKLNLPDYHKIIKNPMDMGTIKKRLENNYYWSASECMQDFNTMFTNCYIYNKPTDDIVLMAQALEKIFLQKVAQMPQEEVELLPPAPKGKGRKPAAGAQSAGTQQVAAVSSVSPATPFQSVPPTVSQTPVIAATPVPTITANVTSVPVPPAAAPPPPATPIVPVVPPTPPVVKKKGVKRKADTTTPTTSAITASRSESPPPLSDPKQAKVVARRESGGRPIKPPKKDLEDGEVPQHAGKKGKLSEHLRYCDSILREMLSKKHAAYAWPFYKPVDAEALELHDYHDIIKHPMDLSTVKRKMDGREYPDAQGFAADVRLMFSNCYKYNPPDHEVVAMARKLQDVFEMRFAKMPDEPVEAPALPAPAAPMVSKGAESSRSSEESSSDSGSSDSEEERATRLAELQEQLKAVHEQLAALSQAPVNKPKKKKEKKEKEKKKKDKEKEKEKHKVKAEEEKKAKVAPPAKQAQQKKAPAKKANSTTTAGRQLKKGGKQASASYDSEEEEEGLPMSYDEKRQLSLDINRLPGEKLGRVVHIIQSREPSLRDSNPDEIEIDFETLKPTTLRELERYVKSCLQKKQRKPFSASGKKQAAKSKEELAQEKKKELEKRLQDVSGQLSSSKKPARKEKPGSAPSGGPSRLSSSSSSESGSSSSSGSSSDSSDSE
Protein cereblon/Bromodomain-containing protein 3 (Homo sapiens), sequence (Q96SW2 whole entry partner): as the sequence (Q96SW2 whole entry, looked up, other chains not shown) above
Protein cereblon/Zinc finger protein Aiolos (Homo sapiens), sequence (Q96SW2 whole entry, looked up): as the sequence (Q96SW2 whole entry, looked up, other chains not shown) above
Protein cereblon/Zinc finger protein Aiolos (Homo sapiens), sequence (Q9UKT9 whole entry, looked up): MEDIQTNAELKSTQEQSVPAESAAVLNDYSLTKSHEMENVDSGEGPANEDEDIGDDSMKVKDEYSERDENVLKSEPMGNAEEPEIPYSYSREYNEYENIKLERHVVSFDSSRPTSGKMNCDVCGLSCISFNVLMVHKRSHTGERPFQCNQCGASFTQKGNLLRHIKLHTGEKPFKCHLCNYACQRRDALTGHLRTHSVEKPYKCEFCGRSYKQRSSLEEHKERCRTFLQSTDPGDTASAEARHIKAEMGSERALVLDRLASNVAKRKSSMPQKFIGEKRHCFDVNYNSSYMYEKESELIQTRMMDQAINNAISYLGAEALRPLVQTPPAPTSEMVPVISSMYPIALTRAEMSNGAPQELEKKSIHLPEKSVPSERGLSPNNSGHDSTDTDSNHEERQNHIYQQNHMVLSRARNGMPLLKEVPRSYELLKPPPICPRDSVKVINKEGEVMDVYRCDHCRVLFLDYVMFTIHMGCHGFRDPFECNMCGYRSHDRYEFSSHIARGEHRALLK
Protein cereblon/Bromodomain-containing protein 2 (Homo sapiens), sequence (P25440 whole entry, looked up): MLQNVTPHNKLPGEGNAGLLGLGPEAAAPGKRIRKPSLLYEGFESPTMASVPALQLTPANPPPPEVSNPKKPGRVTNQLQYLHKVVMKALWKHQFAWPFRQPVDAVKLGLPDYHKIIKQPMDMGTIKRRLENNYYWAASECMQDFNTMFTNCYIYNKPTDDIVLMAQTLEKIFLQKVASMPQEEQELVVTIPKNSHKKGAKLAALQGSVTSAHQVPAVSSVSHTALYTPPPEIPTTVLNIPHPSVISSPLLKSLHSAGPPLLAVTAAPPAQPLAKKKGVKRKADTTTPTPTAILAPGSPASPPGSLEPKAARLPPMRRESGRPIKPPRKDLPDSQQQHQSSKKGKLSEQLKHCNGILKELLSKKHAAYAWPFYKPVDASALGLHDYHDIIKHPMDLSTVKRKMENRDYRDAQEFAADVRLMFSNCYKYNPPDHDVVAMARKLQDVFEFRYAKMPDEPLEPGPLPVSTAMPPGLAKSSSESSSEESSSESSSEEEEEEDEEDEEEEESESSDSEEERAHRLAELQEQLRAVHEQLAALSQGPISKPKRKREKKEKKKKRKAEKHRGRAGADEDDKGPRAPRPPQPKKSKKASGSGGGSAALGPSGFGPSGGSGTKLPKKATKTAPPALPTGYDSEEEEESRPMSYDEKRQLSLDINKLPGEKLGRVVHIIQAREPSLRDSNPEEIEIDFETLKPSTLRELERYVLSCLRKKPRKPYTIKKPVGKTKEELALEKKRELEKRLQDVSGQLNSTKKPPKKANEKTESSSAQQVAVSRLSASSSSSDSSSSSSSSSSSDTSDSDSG
Protein cereblon/Bromodomain-containing protein 2 (Homo sapiens), sequence (Q96SW2 whole entry, looked up): as the sequence (Q96SW2 whole entry, looked up, other chains not shown) above

SMILES: Nc1cccc2c1C(=O)N(C1CCC(=O)NC1=O)C2=O (configuration not stated) [POMALIDOMIDE]
CC50 (NCI-H929): 0.035 µM

Activity [1]: inactive
Activity [2]: Active
DC50 [3]: 0.00032 µM
Activity [4]: inactive
Activity [5]: inactive
Activity [6]: Active
Activity [7]: inactive
Activity [8]: Active
Activity [9]: inactive
Activity [10]: Active
SMILES: Cc1sc2c(c1C)C(c1ccc(Cl)cc1)=N[C@@H](CC(=O)Nc1cccc(OCCOCCOCCNc3cccc4nnn(C5CCC(=O)NC5=O)c(=O)c34)c1)c1nnc(C)n1-2 (some centres not stated)
CC50 (CWR22R): 0.0201 µM

DC50 [3]: 0.0033 µM
SMILES: Cc1sc2c(c1C)C(c1ccc(Cl)cc1)=N[C@@H](CC(=O)Nc1ccc(OCCOCCOCCNc3cccc4nnn(C5CCC(=O)NC5=O)c(=O)c34)cc1)c1nnc(C)n1-2 (some centres not stated)

SMILES: Nc1cccc2nnn(C3CCC(=O)NC3=O)c(=O)c12 (configuration not stated)
CC50 (NCI-H929): 0.039 µM
TGI (TMD8): Active
Activity [11]: Non-Toxic
Activity [12]: Non-Toxic
